The structures appear in SMILES notation. pKi: −log10 of the molar value. Active and inactive are the calls of the source. No cut-off for these calls is given here. Where only a bound is given, the exact number is not on record here.

The inhibition is how much of the control response was suppressed. A word on the pKi: it is −log10 of the Ki, conventionally taken in molar units.

Assay [1] has as its target T1, Thymidine kinase, cytosolic (Cricetulus griseus) (UniProt P09768).
T1 sequence (whole entry): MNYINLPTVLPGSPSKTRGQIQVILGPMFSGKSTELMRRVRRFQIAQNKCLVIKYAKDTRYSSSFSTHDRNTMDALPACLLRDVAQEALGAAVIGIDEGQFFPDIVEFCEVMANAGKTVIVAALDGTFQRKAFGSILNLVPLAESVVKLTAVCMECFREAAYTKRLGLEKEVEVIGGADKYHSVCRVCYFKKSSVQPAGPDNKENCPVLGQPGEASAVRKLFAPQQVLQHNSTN
Description: Activity at thymidine kinase in BHK21 (C13) cells at 60 uM after 30 mins relative to thymidine. Type of assay: cell-based. To be noted: Mesocricetus auratus. In a few lines:
(§1)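 Radiolabeled thymidine or 2'-deoxyuridine derivatives tested as substrates: 40 μL BHK21(C13) 100000g supernatant, Tris-HCl 0.05 M pH 8.0, ATP 5 mM, MgCl2 2.5 mM, no thymidine, 30 min at 37 °C. Products separated by paper electrophoresis in 0.05 M triethylammonium bicarbonate pH 7.6; radioactivity counted in the TMP region.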

The target of assay [2] is T1, Thymidine kinase, cytosolic (Cricetulus griseus). The assay can be described thus: Inhibition of thymidine kinase in BHK21 (C13) cells using [14C]thymidine at 50 uM after 10 mins by liquid scintillation spectrometer analysis relative to control in presence of Mg2+. Type of assay: cell-based. Particulars: Mesocricetus auratus.
For assay [3], the target named is T2, Thymidine kinase, cytosolic (Homo sapiens, UniProt P04183).
T2 sequence (P04183 whole entry): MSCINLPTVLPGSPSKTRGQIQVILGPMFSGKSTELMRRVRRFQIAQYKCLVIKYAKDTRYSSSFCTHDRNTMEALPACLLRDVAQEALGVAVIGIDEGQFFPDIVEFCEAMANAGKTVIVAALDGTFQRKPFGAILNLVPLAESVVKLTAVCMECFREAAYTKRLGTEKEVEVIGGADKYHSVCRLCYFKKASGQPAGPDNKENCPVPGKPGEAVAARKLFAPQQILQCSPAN
Description: Inhibition of human cytoplasmic thymidine kinase.

The target in assay [4] is T3, Thymidine kinase 2, mitochondrial (Homo sapiens, UniProt O00142).
T3 sequence (O00142 whole entry): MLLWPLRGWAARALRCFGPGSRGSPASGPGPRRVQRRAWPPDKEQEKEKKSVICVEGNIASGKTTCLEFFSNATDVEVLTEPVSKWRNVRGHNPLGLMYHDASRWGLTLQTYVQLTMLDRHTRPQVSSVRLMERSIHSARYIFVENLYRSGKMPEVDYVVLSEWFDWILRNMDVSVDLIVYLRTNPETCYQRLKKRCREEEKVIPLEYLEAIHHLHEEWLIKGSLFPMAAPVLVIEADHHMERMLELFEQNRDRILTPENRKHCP
Description: Inhibition of human mitochondrial thymidine kinase.

Assay [5] concerns the target T1, Thymidine kinase, cytosolic (Cricetulus griseus). The assay can be described thus: Inhibition of thymidine kinase in BHK21 (C13) cells using thymidine as substrate assessed as formation of TMP at 4 mM. The format is cell-based. To be noted: Mesocricetus auratus. In a few lines:
(§2)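 BHK21(C13) 100000g supernatant in Tris-HCl 0.05 M pH 8.0, ATP 5 mM, MgCl2 2.5 mM, [14C]thymidine 3.6 μM, 10 min at 37 °C. Reaction stopped by boiling; [14C]TMP bound to DEAE-cellulose disks and counted by liquid scintillation, corrected for unincubated blanks.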

For assay [6] the target is unchanged. Description: Inhibition of thymidine kinase in BHK21 (C13) cells using thymidine as substrate assessed as formation of TMP at 2 mM. Type of assay: cell-based. Particulars: Mesocricetus auratus. In outline: as §2
Assay [7] shares this target. The assay can be described thus: Activity at thymidine kinase in BHK21 (C13) cells at 350 uM after 30 mins relative to thymidine. The format is cell-based. To be noted: Mesocricetus auratus. In a few lines: as §1
The target is the same in assay [8]. The assay can be described thus: Activity at thymidine kinase in BHK21 (C13) cells at 54 to 542 uM after 30 mins relative to thymidine. Type of assay: cell-based. To be noted: Mesocricetus auratus. In outline: as §1
Assay [9] shares this target. Description: Inhibition of thymidine kinase in BHK21 (C13) cells using thymidine as substrate assessed as formation of TMP at 12 mM. The format is cell-based. Particulars: Mesocricetus auratus. In outline:
as §2

The target is the same in assay [10]. Description: Inhibition of thymidine kinase in BHK21 (C13) cells using thymidine as substrate assessed as formation of TMP at 6 mM. The format is cell-based. Particulars: Mesocricetus auratus. In a few lines: as §2

`CC(=O)NCCCC(=O)Nc1cn([C@H]2C[C@H](O)[C@@H](CO)O2)c(=O)[nH]c1=O`: the Activity in assay [1] is < 0.25%.
`Cc1cn([C@H]2C[C@H](O)[C@@H](COP(=O)(O)OP(=O)(O)OP(=O)(O)O)O2)c(=O)[nH]c1=O`: in assay [2], the inhibition entry was “Active”.
Take `CCCc1cn([C@H]2C[C@H](O)[C@@H](CO)O2)c(=O)[nH]c1=O`: the pKi in assay [3] and in assay [4] was 4.70 each time.
As for `CC(=O)Nc1cn([C@H]2C[C@H](O)[C@@H](CO)O2)c(=O)[nH]c1=O`, the figures for the inhibition in assay [5] and in assay [6] were 13% and 8%, respectively. In assay [7], the Activity was < 0.25%.
As to `CC(=O)NCc1cn([C@H]2C[C@H](O)[C@@H](CO)O2)c(=O)[nH]c1=O`, in assay [8], the Activity is < 0.25%. Besides, the inhibition in assay [9] and in [10] was 0% throughout.

Source of the values: ChEMBL document CHEMBL3227986, “Design of species- or isozyme-specific enzyme inhibitors. 1. Effect of thymidine substituents on affinity for the thymidine site of hamster cytoplasmic thymidine kinase” (J Med Chem, 1979).
